Reference: ChEMBL document CHEMBL4049458, “Structure-Based Optimization of Thiophene[3,2-d]pyrimidine Derivatives as Potent HIV-1 Non-nucleoside Reverse Transcriptase Inhibitors with Improved Potency against Resistance-Associated Variants” (J Med Chem, 2017)

Columns and labels:
[1] = Selectivity index, ratio of CC50 for human MT4 cells to EC50 for HIV1 RES056 reverse transcriptase K103N/Y181C double mutant infected in human MT4 cells; settings: MT4 cells
[2] = Selectivity index, ratio of CC50 for human MT4 cells to EC50 for reverse transcriptase Y188L mutant in human MT4 cells infected HIV1 3B; settings: MT4 cells
[3] = Selectivity index, ratio of CC50 for human MT4 cells to EC50 for reverse transcriptase E138K mutant in human MT4 cells infected HIV1 3B; settings: MT4 cells
[4] = system: Human immunodeficiency virus 1; assay: Antiviral activity against wild type HIV1 3B harboring reverse transcriptase infected in human MT4 cells assessed as protection against virus induced cytotoxicity after 5 days by MTT assay; assay type: functional, cell-based; settings: Human immunodeficiency virus 1, 3B, MT4, 120 h
[5] = system: Human immunodeficiency virus 2; assay: Antiviral activity against HIV2 ROD harboring reverse transcriptase infected in human MT4 cells assessed as protection against virus induced cytotoxicity after 5 days by MTT assay; assay type: functional, cell-based; settings: Human immunodeficiency virus 2, ISOLATE ROD, MT4, 120 h
[6] = Selectivity index, ratio of CC50 for human MT4 cells to EC50 for reverse transcriptase F227L/V106A double mutant in human MT4 cells infected HIV1 3B; settings: MT4 cells
[7] = Inhibition of recombinant wild type HIV1 3B reverse transcriptase infected in human MT4 cells assessed as decrease in biotin-dUTP incorporation after 1 hr; assay type: cell-based; settings: Human immunodeficiency virus 1, 3B, MT4, 1 h
Outline: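 Recombinant HIV-1 RT assayed with a kit ELISA. Enzyme, reconstituted template and nucleotides (DIG-dUTP, biotin-dUTP, dTTP) were incubated in incubation buffer with or without inhibitor for 1 h at 37 °C. Product was captured on streptavidin plates for 1 h at 37 °C, then anti-DIG-POD was added for 1 h at 37 °C, followed by ABTS. Read at OD405.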

[8] = Cytotoxicity against human MT4 cells assessed as cell viability after 5 days by MTT assay; assay type: cell-based
[9] = Selectivity index, ratio of CC50 for human MT4 cells to EC50 for reverse transcriptase Y181C mutant in human MT4 cells infected HIV1 3B; settings: MT4 cells
[10] = Selectivity index, ratio of CC50 for human MT4 cells to EC50 for reverse transcriptase K103N mutant in human MT4 cells infected HIV1 3B; settings: MT4 cells
[11] = Selectivity index, ratio of CC50 for human MT4 cells to EC50 for reverse transcriptase L100I mutant in human MT4 cells infected HIV1 3B; settings: MT4 cells
[12] = Selectivity index, ratio of CC50 for human MT4 cells to EC50 for wild type HIV1 3B harboring reverse transcriptase infected in human MT4 cells; settings: MT4 cells
[13] = Fold resistance, ratio of EC50 for reverse transcriptase E138K mutant in human MT4 cells infected HIV1 3B to EC50 for wild type HIV1 3B harboring reverse transcriptase infected in human MT4 cells; assay type: functional
Outline: (§1)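 MT-4 cells at 6 × 10^5 cells/mL were infected with WT HIV-1 IIIB or RT-mutant strains at 100−300 CCID50, with 5-fold serial compound dilutions in triplicate wells. After 5 days, viability was read by MTT reduction at 540 and 690 nm, using the median OD of three wells. […] Fold resistance is mutant EC50 divided by WT EC50.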

[14] = Fold resistance, ratio of EC50 for reverse transcriptase K103N/Y181C double mutant in human MT4 cells infected HIV1 RES056 to EC50 for wild type HIV1 3B harboring reverse transcriptase infected in human MT4 cells; assay type: functional; outline: as §1
[15] = Fold resistance, ratio of EC50 for reverse transcriptase L100I mutant in human MT4 cells infected HIV1 3B to EC50 for wild type HIV1 3B harboring reverse transcriptase infected in human MT4 cells; assay type: functional; outline: as §1

| SMILES | selectivity ratio [1] | selectivity ratio [2] | selectivity ratio [3] | EC50 [4] [nM] | EC50 [5] [nM] | selectivity ratio [6] | IC50 [7] [nM] | CC50 at 120 h [8] [nM] | selectivity ratio [9] | selectivity ratio [10] | selectivity ratio [11] | selectivity ratio [12] | Ratio EC50 [13] | Ratio EC50 [14] | Ratio EC50 [15] |
| --- | --- | --- | --- | --- | --- | --- | --- | --- | --- | --- | --- | --- | --- | --- | --- |
| Cc1cc(C#N)cc(C)c1Oc1nc(NC2CCN(Cc3ccc(S(N)(=O)=O)cc3)CC2)nc2sccc12 | 625 | 3170 | 3180 | 1.97 | > 24100 | 2730 | 420 | 24100 | 3160 | 7370 | 5440 | 12300 | – | – | – |
| Cc1cc(C#N)cc(C)c1Oc1nc(NC2CCC(NCc3ccc(S(N)(=O)=O)cc3)CC2)nc2ccsc12 (stereo not given) | – | – | – | 42.2 | – | – | 4020 | 3690 | – | – | – | – | – | – | – |
| Cc1cc(C#N)cc(C)c1Oc1nc(NC2CCC(NCc3ccc([N+](=O)[O-])cc3)CC2)nc2ccsc12 (stereo not given) | < 1 | 5 | 344 | 100 | > 54400 | 84 | – | 54400 | ≤ 2 | 79 | 35 | 544 | 1.6 | – | – |
| Cc1cc(C#N)cc(C)c1Oc1nc(NC2CCN(Cc3ccc(S(N)(=O)=O)cc3)CC2)nc2ccsc12 | > 7350 | > 75800 | > 78100 | – | – | > 53500 | – | – | > 70000 | > 78100 | > 67400 | – | – | 21 | 2.4 |
| Cc1cc(/C=C/C#N)cc(C)c1Oc1nc(NC2CCN(Cc3cccc(F)c3)CC2)nc2ccsc12 | 38 | 30 | 150 | 9.73 | > 4760 | 84 | – | 4760 | 138 | 226 | 216 | 489 | – | – | – |
| Cc1cc(/C=C/C#N)cc(C)c1Oc1nc(NC2CCN(Cc3ccc(F)cc3)CC2)nc2ccsc12 | 20 | 17 | 74 | 5.86 | > 2580 | 25 | – | 2580 | 95 | 405 | 181 | 441 | – | – | – |
| Cc1cc(/C=C/C#N)cc(C)c1Oc1nc(NC2CCN(Cc3cccc(Br)c3)CC2)nc2ccsc12 | 37 | 48 | 61 | 25.8 | > 7950 | 85 | – | 7950 | 62 | 269 | 279 | 308 | – | – | – |
| Cc1cc(/C=C/C#N)cc(C)c1Oc1nc(NC2CCN(Cc3cccnc3)CC2)nc2ccsc12 | 308 | 358 | 587 | 3.22 | > 3860 | 664 | – | 3860 | 637 | 872 | 866 | 1200 | – | 3.4 - 6 | – |
| CCOC(=O)C1CN(Cc2ccc(S(N)(=O)=O)cc2)CCC1Nc1nc(Oc2c(C)cc(C#N)cc2C)c2sccc2n1 (stereo not given) | ≤ 5 | < 1 | 7 | 134 | > 4240 | 3 | – | 4240 | 23 | 18 | 11 | 32 | – | – | – |
| Cc1cc(/C=C/C#N)cc(C)c1Oc1nc(NC2CCN(Cc3ccncc3)CC2)nc2ccsc12 | 162 | 148 | 560 | 3.34 | > 4780 | 322 | – | 4780 | 825 | 859 | 752 | 1430 | – | – | – |
| Cc1cc(C#N)cc(C)c1Oc1nc(NC2CCC(NCc3ccccc3)CC2)nc2ccsc12 (stereo not given) | < 1 | < 1 | 3 | 230 | > 2970 | 3 | – | 2970 | < 1 | 4 | 3 | 13 | – | – | – |
| Cc1cc(/C=C/C#N)cc(C)c1Oc1nc(NC2CCN(Cc3ccccn3)CC2)nc2ccsc12 | 32 | 92 | 517 | 3.36 | > 3850 | 144 | – | 3850 | 418 | 724 | 210 | 1150 | – | – | – |
| Cc1cc(C#N)cc(C)c1Oc1nc(NC2CCN(Cc3cccc(C(N)=O)c3)CC2)nc2sccc12 | > 10 | > 2870 | > 5610 | 5.17 | > 48700 | > 1930 | – | > 48700 | > 5300 | > 5490 | > 4630 | > 9420 | – | – | – |
| Cc1cc(/C=C/C#N)cc(C)c1Oc1nc(NC2CCN(Cc3ccc(Br)cc3)CC2)nc2ccsc12 | 44 | 24 | 44 | 28.3 | > 6790 | 42 | – | 6790 | 53 | 227 | 117 | 240 | – | – | – |
| Cc1cc(C#N)cc(C)c1Oc1nc(NC2CCC(NCc3ccc(S(C)(=O)=O)cc3)CC2)nc2ccsc12 (stereo not given) | < 1 | ≤ 1 | 556 | 57.3 | > 75200 | < 1 | – | 75200 | < 1 | 212 | ≤ 1 | 1320 | 2.4 | – | – |
| Cc1cc(/C=C/C#N)cc(C)c1Oc1nc(NC2CCN(Cc3ccc(S(C)(=O)=O)cc3)CC2)nc2ccsc12 | – | – | – | 2.32 | – | – | 890 | 1800 | – | – | – | – | – | – | – |
| Cc1cc(/C=C/C#N)cc(C)c1Oc1nc(NC2CCN(Cc3cccc(C#N)c3)CC2)nc2ccsc12 | 24 | 55 | 101 | 4.43 | > 2830 | 107 | – | 2820 | 105 | 470 | 352 | 639 | – | – | – |
| Cc1cc(C#N)cc(C)c1Oc1nc(NC2CCC(NCc3ccc(C#N)cc3)CC2)nc2ccsc12 (stereo not given) | < 1 | ≤ 1 | < 1 | 3810 | > 5150 | < 1 | – | 5150 | < 1 | < 1 | < 1 | 1.3 | – | – | – |
| Cc1cc(/C=C/C#N)cc(C)c1Oc1nc(NC2CCN(Cc3ccccc3F)CC2)nc2ccsc12 | 14 | 18 | 74 | 6.34 | > 2480 | 61 | – | 2480 | 83 | 361 | 32 | 392 | – | – | – |
